Results on 47 sequences are retold here after the EternaBench riboswitch data.

The data set concerns MS2 coat protein. As to the kind of experiment: apparent Kd, MS2 coat protein; higher = weaker binding; RNA-MaP array. Summed up: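 Designed RNAs were produced on an Illumina sequencing chip by transcription of sequenced DNA templates. Binding to fluorescently labeled MS2 coat protein (1.5 nM to 3 μM) was measured at room temperature with or without input ligand. The apparent Kd is the median of per-cluster binding-curve fits. Designs were excluded when measured on fewer than 10 clusters.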

Where [1] appears, read: designed as: OFF switch for flavin mononucleotide, no ligand.
[2] abbreviates: ligand present: flavin mononucleotide, designed as: OFF switch for flavin mononucleotide.
Setting [3] is: designed as: OFF switch for tryptophan, no ligand.
Where [4] appears, read: ligand present: tryptophan, designed as: OFF switch for tryptophan.
Setting [5] is: designed as: ON switch for flavin mononucleotide, no ligand.
[6] abbreviates: ligand present: flavin mononucleotide, designed as: ON switch for flavin mononucleotide.
Where [7] appears, read: designed as: OFF switch for theophylline, no ligand.
[8] abbreviates: ligand present: theophylline, designed as: OFF switch for theophylline.
Where [9] appears, read: designed as: ON switch for tryptophan, no ligand.
[10] abbreviates: ligand present: tryptophan, designed as: ON switch for tryptophan.

On to “GGUAGUACCGUAGGAUAUUCCGCUUACAUGAGGAUCACCCAUGUGGCUGGUAUUUCGUCAAAGAAGAAGAAGGACGUCUGCGCG”, for which the “apparent Kd” value stood at 0.00685 µM under setting [1] and 0.00643 µM under setting [2].
As to “GUUCGUAGGUAGGAUAUAAGAGCUGUACUCUUCUUAGAAGGACCCACAUGAGGAUCACCCAUGUUUUGGGCGUG”, the “apparent Kd” value under setting [1] was determined as 0.0103 µM and the “apparent Kd” value under setting [2] worked out at 0.0355 µM.
The matching figures for “UUUUUAUGGCAGACUACCGCACAUGAGGAUCACCCAUGUUACAGAAGGGACCACAUCCCACCUGGUCAGGAUAUGUAUACGCGG”: 0.00907 µM and 0.00677 µM.
Consider “GUUCGUCCUACGGCCGCCACUAAAACACAUGAGGAUCACCCAUGUUAGUAUCCUGGCUGGUGUGAUAGGACCGGGUAGGGAAGAA”, for which the “apparent Kd” value runs as follows: under setting [3], 0.0121 µM; under setting [4], 0.0241 µM.
Take “GUGUACUUUGAAGGAUAUAACGGCGGCAUUUUCUUAGAAGGUCAAGGGACAUGAGGAUCACCCAUGUUAACAUUGGUUCUAACA”: the “apparent Kd” value runs as follows: under setting [1], 0.0106 µM; under setting [2], 0.0175 µM.
Take “CAGUUACAUGAGGAUCACCCAUGUUUUUAACGCAGAGGAUAUCCGGUGGUUAAUGGCUCAGGAGAAGGCUGUGGUC”: the “apparent Kd” value under setting [5] was 0.0163 µM and the “apparent Kd” value under setting [6] worked out at 0.00937 µM.
The matching figures for “UCGGUUCGCGGAGGAUAUACUUCACUUCAGGAAGUAGAAGGCCGGCGGUGCUAAGGGUCACAUGAGGAUCACCCAUGUCUUCAC”: 0.0306 µM and 0.0207 µM.
In the case of “ACCUAAGCCACAGAUACCAGAGUAAUAGGCCAAUUUCAAAACAUGAGGAUCACCCAUGUACUCCCUUGGCAGCUGCGAAUCGAAA”, the “apparent Kd” value by setting is: under setting [7], 0.0109 µM; under setting [8], 0.0152 µM.
Consider “CACUUCAUAAUAGGAUAUCAUGGAUGACAUGAGGAUCACCCAUGUCCGCACUCUUCAACUACACGUGAGAAGGAUUCGCGGGUC”, for which the “apparent Kd” value is, setting by setting: under setting [5], 0.194 µM; under setting [6], 0.13 µM.
In the case of “UAUGUACAUGAGGAUCACCCAUGUUAGGAUAUAUGGCCGCGCUUUAAACACCGUGCACAUAGAAGGAACAUUUG”, the “apparent Kd” value is 0.035 µM under setting [1] and 0.0337 µM under setting [2].
“ACAAUGUGAGGAUAUCGUAAGCAUGACUAUGGCGCUAACACCGAGAAGGCACAUGAGGAUCACCCAUGUCCUGA”: the “apparent Kd” value under setting [1] amounted to 0.00684 µM and the “apparent Kd” value under setting [2] was determined as 0.0107 µM.
As to “AAGUGCAGCCGAGGAUAUAUCCACACGCCAGUACCCUCUCACAUGAGGAUCACCCAUGUUACCGGAUAGAAGGCGGUUUAUUAU”, the “apparent Kd” value by setting is: under setting [1], 0.0317 µM; under setting [2], 0.0585 µM.
Turning to “ACAUGAGGAUCACCCAUGUUUGACUGGGCUUGCUCUCGCCGUAGAAGGUUUCAUUAAGUAGAGGAAAAGGAUAUACACUGGGCC”, the “apparent Kd” value reads like this: under setting [1], 0.0122 µM; under setting [2], 0.0107 µM.
“UAUGCGUUUUCAGGAUAUGCACACAUGAGGAUCACCCAUGUAGGUCUGCGGCGGCAUCCUCCUUUGCAGAAGGGAAUCGCGCUU”: the “apparent Kd” value under setting [1] is 0.0441 µM and the “apparent Kd” value under setting [2] came out at 0.0716 µM.
Consider “CGCUCGCGGCGGAAGGAUAUGUCUAUCCGGACAUGAGGAUCACCCAUGUAUGGGUACUUGCUGCAACAGAAGGUCCGUAUUAUAUG”, for which the “apparent Kd” value amounted to 0.29 µM under setting [5] and 0.12 µM under setting [6].
Regarding “CGCUGUUGGCAGGAUAUAUUCGCAGCCCAGGCAAUAGAAGGGCCGACAUGAGGAUCACCCAUGUGUCUACAGGG”, the “apparent Kd” value by setting is: under setting [1], 0.117 µM; under setting [2], 0.341 µM.
As to “GCUGCACAUUCGGCCGCCACUGCUGUUACAGGAAGCUAUAGCUCACAUGAGGAUCACCCAUGUCCCAGGACCGGGAAAGUAUGGA”, the “apparent Kd” value reads like this: under setting [9], 0.0729 µM; under setting [10], 0.0659 µM.
As to “AUUACCCCAUGAGGAUAUCCAAUAAGGAGAGACAUGAGGAUCACCCAUGUCGACGGACGCAUACAGGAGAAGGCAUGGACUAGC”, the “apparent Kd” value stood at 0.0136 µM under setting [5] and 0.00754 µM under setting [6].
As for “CUGUGAGUAGGAUAUGAUCACAAGUACAUGAGGAUCACCCAUGUGUGGCUCUGUACCGCCUCAGAAGGACUCGUCU”, the “apparent Kd” value under setting [1] came out at 0.028 µM and the “apparent Kd” value under setting [2] was 0.0948 µM.
For the sequence “UGAUUACAUGAGGAUCACCCAUGUGACUACGCCUCAGGAUAUGAUGACAAAUUCUAGAAGUCAGAAGGGAGUUUGU”, the “apparent Kd” value under setting [5] stood at 0.0291 µM and the “apparent Kd” value under setting [6] amounted to 0.0213 µM.
In the case of “ACAAAGACAGGAUAUACAAAUUACAACUAAUCAAGGAAAAGACAUGAGGAUCACCCAUGUAGAAGGGUCAAUAA”, the “apparent Kd” value under setting [1] stood at 0.0269 µM and the “apparent Kd” value under setting [2] came out at 0.0205 µM.
The matching figures for “CGCUGCCGAAGAGGAUAUCCCACGACCCAAACUGGAGAAGGCUUUAGGUUUUGCCGACAUGAGGAUCACCCAUGUGUCAGUGCA”: 0.0131 µM and 0.0114 µM.
For “CUAAUUAUCGAGAAGGAACGACGCAUCACCGAUCUAGCACACAUGAGGAUCACCCAUGUACACCGUUAGGAUAUCGCAAACCAG”, the “apparent Kd” value was determined as 0.00846 µM under setting [1] and 0.00982 µM under setting [2].
As for “AAUCGCAAUUGAGGAUAUUGAACUGAAUUGGCCACAUGAGGAUCACCCAUGUGACCUGUCUCCGUCAAGAAGGCAAUGUGGUGG”, the “apparent Kd” value under setting [5] was found to be 0.00561 µM and the “apparent Kd” value under setting [6] was 0.00481 µM.
Regarding “ACCCAUUUGUUAGGAUAUGACUCGAGACAGGUACAUGAGGAUCACCCAUGUUGUACAGGACCGUCUCAGAAGGAACGAACGUAU”, the “apparent Kd” value is, setting by setting: under setting [1], 0.00964 µM; under setting [2], 0.00875 µM.
Take “CUUCAGGGUGCGGCCGCCACUUAUUAGGUGCUUGCGACGCCAGCACAUGAGGAUCACCCAUGUUCAAGGACCGGGCACCACCUUU”: the “apparent Kd” value under setting [9] worked out at 0.0115 µM and the “apparent Kd” value under setting [10] turned out to be 0.0126 µM.
As to “GCGAAGCAAGGAUAUGCCCGGCGAUACAUGAGGAUCACCCAUGUGAUGUAGUUAGUUGUAGCAGAAGGUGCGCGAU”, the “apparent Kd” value worked out at 0.0176 µM under setting [1] and 0.0114 µM under setting [2].
Consider “GACCACAUGAGGAUCACCCAUGUCUUGGUCCGAGGACCGGUACGGCCGCCACUCGAGAGCCGUACAAAUAAACGGAGUGCCAUCA”, for which the “apparent Kd” value under setting [9] came out at 0.0159 µM and the “apparent Kd” value under setting [10] was found to be 0.0135 µM.
Take “ACUACGCUAGGAUAUACGAGGAGUGCAUGGAAGCGUUUGACACAUGAGGAUCACCCAUGUAGAAGGAGCUGCAA”: the “apparent Kd” value came out at 0.00775 µM under setting [1] and 0.0161 µM under setting [2].
With “UUUUUCCUGUAUAUCGGUACAUGAGGAUCACCCAUGUUCCCAGAGGAUAUUUGAUGGUGGGUAACAAAGAAGGCUGGCUACAGG”, the “apparent Kd” value is, setting by setting: under setting [5], 0.0206 µM; under setting [6], 0.00931 µM.
For the sequence “CUACCAAAUUGAGGAUAUAGCCUGGGAGAACCAAGUUCCAUGAAAUACAUGAGGAUCACCCAUGUCUAGAAGGCAACAAUGGCC”, the “apparent Kd” value came to 0.0924 µM under setting [1] and 0.145 µM under setting [2].
With “AACAUGAGGAUCACCCAUGUUUCAGAUCCUCUCUGGUUCAAGUAGGAUAUGUGUGAUACGGAAGUACAGAAGGACUCCGGAGCA”, the “apparent Kd” value by setting is: under setting [1], 0.0384 µM; under setting [2], 0.0295 µM.
The matching figures for “GGGUACAUCUAGAAGGAGAAUCCUCUUGACAUGAGGAUCACCCAUGUCGUAGUCAAGACUAAAAUCUAGGAUAUAGCUGUGCGU”: 0.233 µM and 0.165 µM.
The like results for “AAUAGCUAAGGAUAUACGUACUCAGAGUGAUAAAUCAAAUAACAUGAGGAUCACCCAUGUAGAAGGAAGAAAUA” were, in that order, 0.0309 µM and 0.0261 µM.
For the sequence “AUCUCUGACUAAGGAUAUGCGGCAAAGAGCCUCUCAGAAAACAUGAGGAUCACCCAUGUAUGGACGCAGAAGGUAGUAGCCCAC”, the “apparent Kd” value runs as follows: under setting [5], 0.00906 µM; under setting [6], 0.0214 µM.
Regarding “AACCGACAUGAGGAUCACCCAUGUGAGGAUAUGUUCGAGCUGGCAGGACCACCCUGGGACAGAAGGCACGUGAA”, the “apparent Kd” value under setting [1] turned out to be 0.0112 µM and the “apparent Kd” value under setting [2] came to 0.0177 µM.
Take “UUAUAAGAGAUAGGAUAUUCCGACAAAAUCGAUGAAGAAGGAUCACUCAAAACAUGAGGAUCACCCAUGUAUAUAACAAAUGUU”: the “apparent Kd” value runs as follows: under setting [5], 0.0575 µM; under setting [6], 0.0254 µM.
As to “UCGUGCAGUGAGGAUAUCCCGAAGGCUUCCAUUGGAGAAGGCACUACAUGAGGAUCACCCAUGUGGCUUGAUAA”, the “apparent Kd” value was 0.044 µM under setting [1] and 0.0565 µM under setting [2].
The like results for “AUACUAAACAUGAGGAUCACCCAUGUGACGUCAGGUCAGUUGAGAAGGCUAGGGAUGCUAGAUGUAGAGGAUAUCAGCGACGGA” were, in that order, 0.0154 µM and 0.00976 µM.
Turning to “GACGGCUCGACGGCCGCCACUCCCUCCGACUGAAGGCACAGUGGACAUGAGGAUCACCCAUGUCCGAGGACCGGGUCGAUCCUGG”, the “apparent Kd” value was determined as 0.0177 µM under setting [9] and 0.0176 µM under setting [10].
On to “AUUGUGAACCUGAUCGUAUAAUGUAGCGAUACCAGUAUAAUACAUUACCCUUGGCAGCGCGACACAUGAGGAUCACCCAUGUAAG”, for which the “apparent Kd” value was 0.0265 µM under setting [7] and 0.0394 µM under setting [8].
On to “AUCGACAAAGGAUAUGAUGCGAAUGACAUGAGGAUCACCCAUGUGGAGCCAAGUGUCCCGUCAGAAGGUUGUACGU”, for which the “apparent Kd” value runs as follows: under setting [1], 0.152 µM; under setting [2], 0.313 µM.
Consider “ACAAUCACAUGAGGAUCACCCAUGUUAGACAGGGUCAAUGUGAAGGAUAUGAACAAUGAAAAUACUCAGAAGGUCAUAUUGAAA”, for which the “apparent Kd” value reads like this: under setting [5], 0.192 µM; under setting [6], 0.0274 µM.
With “GAAUGAAGCGAGAAGGGACCAAAUGGGCAGAAACUACAUGAGGAUCACCCAUGUAAAAUAGAUAGUCAGGAUAUCGGAAGAAAG”, the “apparent Kd” value is 0.0364 µM under setting [1] and 0.0318 µM under setting [2].
As to “ACGCGCUGGGCGGCCGCCACUCACCUGCCGUGGACAUUUCGAGGUCACAUGAGGAUCACCCAUGUGAGGACCGGGCCCUGUAGGC”, the “apparent Kd” value is, setting by setting: under setting [3], 0.0132 µM; under setting [4], 0.0212 µM.
As for “UACAUGAGGAUCACCCAUGUCUCUAGUCGUUUUUGUUAGAAUAGAAGGAGUCGCAUAAAGCAUAACUAGGAUAUAUUCUUGUUU”, the “apparent Kd” value stood at 0.0163 µM under setting [5] and 0.0116 µM under setting [6].
Turning to “AUUUAAAAGUUAGGAUAUCUCAUCAGCUCAAUAGAUGACAUGAGGAUCACCCAUGUGACCAAAGGAGAGAAGGAACUCAUAAUG”, the “apparent Kd” value is 0.0651 µM under setting [1] and 0.0314 µM under setting [2].
